Reference: ChEMBL document CHEMBL1649117, “GRL-02031, a novel nonpeptidic protease inhibitor (PI) containing a stereochemically defined fused cyclopentanyltetrahydrofuran potent against multi-PI-resistant human immunodeficiency virus type 1 in vitro” (Antimicrob Agents Chemother, 2009)

Assays:
[1] = tested on: Human immunodeficiency virus 1; experiment: Antiviral activity against HIV1 NL4-3 harboring I50V mutation in protease encoding region infected in human […] cells assessed as inhibition of p24 Gag protein production by ELISA; type: functional, organism-based; conditions: Human immunodeficiency virus 1, NL4-3
Summary of the method: (§1)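 Protease PCR fragments (ApaI/SmaI) were cloned into pHIV-1NLSma, and virions were harvested from transfected 293T cells over 48 h. MT-4 target cells (10^5/ml) were infected with 100 TCID50s, with or without drug, at 37°C. Day-7 supernatant p24 Gag was read by chemiluminescent enzyme immunoassay.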

[2] = tested on: Human immunodeficiency virus 1; experiment: Ratio of EC50 for ritonavir to compound against HIV1 NL4-3 harboring M46I mutation in protease encoding region infected in human […] cells; type: functional
[3] = tested on: Human immunodeficiency virus 1; experiment: Antiviral activity against HIV1 Ba-L infected in human PHA-PBM cells after 7 days by MTT assay; type: functional, organism-based; conditions: Human immunodeficiency virus 1, Ba-L, PBMC, 168 h
[4] = tested on: Human immunodeficiency virus 1; experiment: Antiviral activity against HIV1 NL4-3 harboring V82I/I85V mutation in protease encoding region infected in human […] cells assessed as inhibition of p24 Gag protein production by ELISA; type: functional, organism-based; conditions: Human immunodeficiency virus 1, NL4-3; summary of the method: as §1
[5] = tested on: Human immunodeficiency virus 1; experiment: Ratio of EC50 for HIV1 NL4-3 harboring L33F mutation in protease encoding region infected in human […] cells to EC50 for HIV1 NL4-3 infected in human MT4 cells; type: functional
[6] = tested on: Human immunodeficiency virus 1; experiment: Ratio of EC50 for saquinavir to compound against HIV1 NL4-3 harboring L90M mutation in protease encoding region infected in human […] cells; type: functional
[7] = tested on: Human immunodeficiency virus 1; experiment: Antiviral activity against HIV1 subtype A 92UG037 infected in human PHA-PBM cells after 7 days by MTT assay; type: functional, organism-based; conditions: Human immunodeficiency virus 1, subtype A 92UG037, PBMC, 168 h
[8] = tested on: Human immunodeficiency virus 1; experiment: Ratio of EC50 for indinavir to compound against HIV1 NL4-3 harboring I84V mutation in protease encoding region infected in human […] cells; type: functional
[9] = tested on: Human immunodeficiency virus 1; experiment: Antiviral activity against HIV1 subtype C 97ZA003 infected in human PHA-PBM cells after 7 days by MTT assay; type: functional, organism-based; conditions: Human immunodeficiency virus 1, subtype C 97ZA003, PBMC, 168 h
[10] = tested on: Human immunodeficiency virus 2; experiment: Antiviral activity against HIV2 ROD infected in human MT2 cells after 7 days by MTT assay; type: functional, organism-based; conditions: Human immunodeficiency virus 2, ISOLATE ROD, MT2, 168 h
[11] = tested on: Human immunodeficiency virus 1; experiment: Antiviral activity against HIV1 NL4-3 harboring I84V/I85V mutation in protease encoding region infected in human […] cells assessed as inhibition of p24 Gag protein production by ELISA; type: functional, organism-based; conditions: Human immunodeficiency virus 1, NL4-3; summary of the method: as §1
[12] = tested on: Human immunodeficiency virus 1; experiment: Ratio of EC50 for HIV1 NL4-3 harboring M46I mutation in protease encoding region infected in human […] cells to EC50 for HIV1 NL4-3 infected in human MT4 cells; type: functional
[13] = tested on: Human immunodeficiency virus 1; experiment: Ratio of EC50 for ritonavir to compound against HIV1 NL4-3 harboring I85V mutation in protease encoding region infected in human […] cells; type: functional
[14] = tested on: Human immunodeficiency virus 1; experiment: Ratio of EC50 for amprenavir to compound against HIV1 NL4-3 harboring Q58E mutation in protease encoding region infected in human […] cells; type: functional
[15] = tested on: Human immunodeficiency virus 1; experiment: Ratio of EC50 for ritonavir to compound against HIV1 NL4-3 harboring I84V/I85V mutation in protease encoding region infected in human […] cells; type: functional
[16] = tested on: Human immunodeficiency virus 1; experiment: Antiviral activity against HIV1 NL4-3 harboring M46I/I47V mutation in protease encoding region infected in human […] cells assessed as inhibition of p24 Gag protein production by ELISA; type: functional, organism-based; conditions: Human immunodeficiency virus 1, NL4-3; summary of the method: as §1
[17] = tested on: Human immunodeficiency virus 1; experiment: Antiviral activity against HIV1 NL4-3 harboring L10F/I47V/V82I/I85V mutation in protease encoding region infected in human […] cells assessed as inhibition of p24 Gag protein production by ELISA; type: functional, organism-based; conditions: Human immunodeficiency virus 1, NL4-3; summary of the method: as §1
[18] = tested on: Human immunodeficiency virus 2; experiment: Antiviral activity against HIV2 EHO infected in human MT2 cells after 7 days by MTT assay; type: functional, organism-based; conditions: Human immunodeficiency virus 2, EHO, MT2, 168 h
[19] = tested on: Human immunodeficiency virus 1; experiment: Ratio of EC50 for HIV1 NL4-3 harboring G48V mutation in protease encoding region infected in human […] cells to EC50 for HIV1 NL4-3 infected in human MT4 cells; type: functional

COc1ccc(S(=O)(=O)N(C[C@@H]2CCC(=O)N2)C[C@@H](O)[C@H](Cc2ccccc2)NC(=O)O[C@@H]2C[C@@H]3CCO[C@@H]3C2)cc1
EC50 [1]: 15 nM | Ratio EC50 [2]: 1.2 | EC50 [3]: 15 nM | EC50 [4]: 35 nM | Ratio EC50 [5]: 1.2 | Ratio EC50 [6]: 1 | EC50 [7]: 15 nM | Ratio EC50 [8]: 2.2 | EC50 [9]: 15 nM | EC50 [10]: 600 nM | EC50 [11]: 97 nM | Ratio EC50 [12]: 1.2 | Ratio EC50 [13]: 2.1 | Ratio EC50 [14]: 1 | Ratio EC50 [15]: 14.8 | EC50 [16]: 73 nM | EC50 [17]: 430 nM | EC50 [18]: 600 nM | Ratio EC50 [19]: 1.7
